# Assay results from ChEMBL document CHEMBL3112531, “Synthesis and evaluation of 4-(2-pyrimidinylamino) benzamides inhibitors of hedgehog signaling pathway” (Bioorg Med Chem Lett, 2014).
# pIC50: −log10 of the molar value.
# Tests used:
# [1] = Inhibition of hedgehog signaling pathway in mouse NIH/3T3 cells by Gli1-luciferase reporter gene assay; format: cell-based; conditions: NIH3T3
# [2] = Clearance in Sprague-Dawley rat at 1 mg/kg, iv; format: ADME, organism-based; design: dose 1 mg/kg, route intravenous; conditions: in vivo
# Method in brief: (§1)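 SD rats given a single 1 mg/kg iv dose in 5% DMA + 5% Tween-80. Plasma concentration–time data were analysed by a noncompartmental approach.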
# [3] = tested on: Rattus norvegicus; experiment: Volume of distribution at steady state in Sprague-Dawley rat at 5 mg/kg, po; format: ADME, organism-based; design: dose 5 mg/kg, route oral; conditions: in vivo
# Method in brief: (§2)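 SD rats dosed orally at 5 mg/kg in 0.5% HPMC + 0.3% Tween-80 (pH 2.8). Blood samples (n = 3) were centrifuged at 4000 rpm for 5 min at 4 °C. Plasma concentration–time data were analysed noncompartmentally.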
# [4] = AUC in Sprague-Dawley rat at 1 mg/kg, iv; format: ADME, organism-based; design: dose 1 mg/kg, route intravenous; conditions: plasma; method in brief: as §1
# [5] = Cmax in Sprague-Dawley rat at 5 mg/kg, po; format: ADME, organism-based; design: dose 5 mg/kg, route oral; conditions: in vivo; method in brief: as §2
# [6] = Cmax in Sprague-Dawley rat at 1 mg/kg, iv; format: ADME, organism-based; design: dose 1 mg/kg, route intravenous; conditions: in vivo; method in brief: as §1
# [7] = Clearance in Sprague-Dawley rat at 5 mg/kg, po; format: ADME, organism-based; design: dose 5 mg/kg, route oral; conditions: in vivo; method in brief: as §2
# [8] = Mean residence time (0 to t) in Sprague-Dawley rat at 5 mg/kg, po; format: ADME, organism-based; design: dose 5 mg/kg, route oral; conditions: in vivo; method in brief: as §2
# [9] = Ratio of GDC-0449 IC50 to compound IC50 for hedgehog signaling pathway in mouse NIH/3T3 cells by Gli1-luciferase reporter gene assay; format: cell-based
# [10] = (§3) Mean residence time (0 to t) in Sprague-Dawley rat at 1 mg/kg, iv; format: ADME, organism-based; design: dose 1 mg/kg, route intravenous; conditions: Sprague-Dawley, in vivo; method in brief: as §1
# [11] = Half life in Sprague-Dawley rat at 5 mg/kg, po; format: ADME, organism-based; design: dose 5 mg/kg, route oral; conditions: in vivo; method in brief: as §2
# [12] = Oral bioavailability in Sprague-Dawley rat at 5 mg/kg; format: ADME, organism-based; conditions: in vivo
# Method in brief: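 Oral dosing of SD rats at 5 mg/kg in 0.5% HPMC + 0.3% Tween-80 (pH 2.8), with blood samples n = 3, alongside iv dosing at 1 mg/kg in 5% DMA + 5% Tween-80. Plasma concentration–time data were analysed noncompartmentally.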
# [13] = (§4) Volume of distribution at steady state in Sprague-Dawley rat at 1 mg/kg, iv; format: ADME, organism-based; design: dose 1 mg/kg, route intravenous; conditions: Sprague-Dawley, in vivo, read-out: Vdss; method in brief: as §1
# [14] = Half life in Sprague-Dawley rat at 1 mg/kg, iv; format: ADME, organism-based; design: dose 1 mg/kg, route intravenous; conditions: in vivo; method in brief: as §1
# [15] = AUC in Sprague-Dawley rat at 5 mg/kg, po; format: ADME, organism-based; design: dose 5 mg/kg, route oral; conditions: plasma; method in brief: as §2
# [16] = tested on: Rattus norvegicus; experiment: as §3; format: ADME, organism-based; design: dose 1 mg/kg, route intravenous; conditions: in vivo; method in brief: as §1
# [17] = tested on: Rattus norvegicus; experiment: as §4; format: ADME, organism-based; design: dose 1 mg/kg, route intravenous; conditions: in vivo; method in brief: as §1
smiles,measurement,setting,value
Cc1ccc(CN2CCC(N3CCCCC3)CC2)cc1NC(=O)c1ccc(Nc2ncc(C)c(-c3ccc(OC(F)(F)F)cc3)n2)cc1,pIC50,[1],7.71
Cc1ccc(CN2CCCCC2)cc1NC(=O)c1ccc(Nc2ncc(C)c(-c3cnn(C)c3)n2)cc1,pIC50,[1],8.25
Cc1ccc(CN2C[C@@H](C)O[C@@H](C)C2)cc1NC(=O)c1ccc(Nc2ncc(C)c(-c3cnn(C)c3)n2)cc1,pIC50,[1],8.08
Cc1ccc(CNCc2ccco2)cc1NC(=O)c1ccc(Nc2ncc(C)c(-c3ccc(OC(F)(F)F)cc3)n2)cc1,pIC50,[1],8.60
Cc1ccc(CN2CCc3sccc3C2)cc1NC(=O)c1ccc(Nc2ncc(C)c(-c3ccc(OC(F)(F)F)cc3)n2)cc1,pIC50,[1],8.82
Cc1ccc(CN2C[C@@H](C)O[C@@H](C)C2)cc1NC(=O)c1ccc(Nc2ncc(C)c(-c3ccc(OC(F)(F)F)cc3)n2)cc1,clearance,[2],24.9 mL/min/kg
same,Vdss,[3],42.9 L/kg
same,AUC,[4],580 ng·h/mL
same,Cmax,[5],94 ng/mL
same,Cmax,[6],300 ng/mL
same,CL/F,[7],51.9 mL/min/kg
same,MRT last,[8],9.7 h
same,Ratio IC50,[9],7
same,MRT last,[10],7.4 h
same,half-life,[11],9.5 h
same,pIC50,[1],9.35
same,bioavailability,[12],44.4%
same,Vd,[13],20 L/kg
same,half-life,[14],9.2 h
same,AUC,[15],1300 ng·h/mL
CCCN(C)Cc1ccc(C)c(NC(=O)c2ccc(Nc3ncc(C)c(-c4ccc(OC(F)(F)F)cc4)n3)cc2)c1,pIC50,[1],9.03
Cc1cnc(Nc2ccc(C(=O)Nc3c(C)cccc3C)cc2)nc1-c1ccc(OC(F)(F)F)cc1,MRT last,[8],5.1 h
same,MRT,[16],4 h
same,pIC50,[1],8.89
Cc1ccc(CN2CCC(O)CC2)cc1NC(=O)c1ccc(Nc2ncc(C)c(-c3cnn(C)c3)n2)cc1,pIC50,[1],7.67
Cc1ccc(CNC(C)(C)C)cc1NC(=O)c1ccc(Nc2ncc(C)c(-c3cnn(C)c3)n2)cc1,pIC50,[1],7.74
Cc1ccc(CN2CCOCC2)cc1NC(=O)c1ccc(Nc2ncc(C)c(-c3ccc(OC(F)(F)F)cc3)n2)cc1,Vdss,[3],16.3 L/kg
same,AUC,[4],1300 ng·h/mL
same,Cmax,[5],280 ng/mL
same,Cmax,[6],1200 ng/mL
same,CL/F,[7],32.8 mL/min/kg
same,MRT last,[8],6.6 h
same,Ratio IC50,[9],7
same,MRT,[16],4.1 h
same,half-life,[11],5.8 h
same,pIC50,[1],9.28
same,bioavailability,[12],46.3%
same,Vdss,[17],7.4 L/kg
same,half-life,[14],7.2 h
same,AUC,[15],2400 ng·h/mL
Cc1ccc(CN(CCO)CCO)cc1NC(=O)c1ccc(Nc2ncc(C)c(-c3ccc(OC(F)(F)F)cc3)n2)cc1,pIC50,[1],9.33
Cc1ccc(CN2CCOCC2)cc1NC(=O)c1ccc(Nc2ncc(C)c(-c3ccccc3)n2)cc1,clearance,[2],23.3 mL/min/kg
same,AUC,[4],710 ng·h/mL
same,Cmax,[6],840 ng/mL
same,MRT last,[10],1.2 h
same,pIC50,[1],9.17
same,Vd,[13],2.1 L/kg
same,half-life,[14],1 h
Cc1ccc(CN2CCC[C@@H]2CN2CCCC2)cc1NC(=O)c1ccc(Nc2ncc(C)c(-c3ccc(OC(F)(F)F)cc3)n2)cc1,pIC50,[1],8.41
Cc1ccc(CN2CCN(C)CC2)cc1NC(=O)c1ccc(Nc2ncc(C)c(-c3cnn(C)c3)n2)cc1,pIC50,[1],8.00
Cc1ccc(CN2CCNCC2)cc1NC(=O)c1ccc(Nc2ncc(C)c(-c3ccc(OC(F)(F)F)cc3)n2)cc1,pIC50,[1],7.98
Cc1ccc(CN2CCCCC2)cc1NC(=O)c1ccc(Nc2ncc(C)c(-c3ccc(OC(F)(F)F)cc3)n2)cc1,Ratio IC50,[9],7
same,pIC50,[1],9.00
Cc1ccc(CN(C)CCCN(C)C)cc1NC(=O)c1ccc(Nc2ncc(C)c(-c3ccc(OC(F)(F)F)cc3)n2)cc1,pIC50,[1],7.45
Cc1ccc(CN2CCCc3ccccc32)cc1NC(=O)c1ccc(Nc2ncc(C)c(-c3ccc(OC(F)(F)F)cc3)n2)cc1,pIC50,[1],8.62
Cc1ccc(CN2CCN(C)CC2)cc1NC(=O)c1ccc(Nc2ncc(C)c(-c3ccncc3)n2)cc1,clearance,[2],61.5 mL/min/kg
same,AUC,[4],270 ng·h/mL
same,Cmax,[6],580 ng/mL
same,MRT last,[10],0.9 h
same,pIC50,[1],9.21
same,Vd,[13],5.7 L/kg
same,half-life,[14],1.1 h
Cc1ccc(CN2CCC(O)CC2)cc1NC(=O)c1ccc(Nc2ncc(C)c(-c3ccc(OC(F)(F)F)cc3)n2)cc1,pIC50,[1],9.36
Cc1ccc(CN(CCNC(C)C)C(C)C)cc1NC(=O)c1ccc(Nc2ncc(C)c(-c3ccc(OC(F)(F)F)cc3)n2)cc1,pIC50,[1],7.96
Cc1ccc(CN2C(C)(C)CCCC2(C)C)cc1NC(=O)c1ccc(Nc2ncc(C)c(-c3ccc(OC(F)(F)F)cc3)n2)cc1,pIC50,[1],9.12
Cc1ccc(CNC(C)(C)C)cc1NC(=O)c1ccc(Nc2ncc(C)c(-c3ccc(OC(F)(F)F)cc3)n2)cc1,pIC50,[1],9.05
Cc1ccc(CN2CC3CCCC3C2)cc1NC(=O)c1ccc(Nc2ncc(C)c(-c3ccc(OC(F)(F)F)cc3)n2)cc1 (configuration not stated),pIC50,[1],8.80
